Measurements collected from several papers.
Protocols differ between the studies behind these lines.
Cell line: SW480
Effect on: cell growth or viability

Structure (SMILES) | method | time | quantity | value
COC1=C2C[C@@H](C)C[C@H](OC)[C@H](O)[C@@H](C)/C=C(\C)[C@H](OC(N)=O)[C@@H](OC)/C=C\C=C(/C)C(=O)NC(=CC1=O)C2=O | MTT |  | IC50 | 308 nM
CC(C)C[C@H](NC(=O)[C@H](Cc1ccccc1)NC(=O)c1cnccn1)B(O)O | ATP luminescence |  | IC50 | 8.6 nM
COc1cc([C@@H]2c3cc4c(cc3[C@@H](O[C@@H]3O[C@@H]5CO[C@@H](C)O[C@H]5[C@H](O)[C@H]3O)[C@H]3COC(=O)[C@H]23)OCO4)cc(OC)c1O | MTT | 48 h | IC50 | 17100 nM
O=C(O)C[C@H](O)C[C@H](O)/C=C/c1c(C2CC2)nc2ccccc2c1-c1ccc(F)cc1 | SRB | 72 h | IC50 | 32.3 µg/mL
COc1cc(Nc2nccc(-c3cnn4nc(OC)ccc34)n2)cc(C(F)(F)F)c1 | ATP luminescence |  | IC50 | 720 nM
C=CCNC1=C2C[C@@H](C)C[C@H](OC)[C@H](O)[C@@H](C)/C=C(\C)[C@H](OC(N)=O)[C@@H](OC)/C=C\C=C(/C)C(=O)NC(=CC1=O)C2=O | MTT |  | IC50 | 657 nM
CC[C@H](C)C(=O)O[C@H]1C[C@@H](C)C=C2C=C[C@H](C)[C@H](CC[C@@H]3C[C@@H](O)CC(=O)O3)[C@H]21 | SRB | 72 h | IC50 | 8.85 µg/mL
Cc1cc2c(cc1N1C(=O)c3cccc4c(CCCO)ccc(c34)C1=O)n(C)c(=O)n2C (racemic) | resazurin |  | GI50 | > 10000 nM
